Results: paper PMC3384366 (International Journal of Nanomedicine, 2012)

Experiments:
reverted rat gut sacs = assay: Ex vivo curcumin absorption using reverted rat gut sacs; format: in vitro ADME, Male Sprague-Dawley rats; conditions: serosal fluid + sac tissue; 100 μg/mL, 60 minutes, 37°C; mean ± SE, n = 4
Summary of the method: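 Rats (210 ± 10 g) killed by i.p. urethane/α-chloralose overdose. Small intestine rinsed with 0.9% saline, split into duodenum, jejunum and ileum in 37°C TC-199 (pH 7.4), everted, and tied into ~2 cm medium-filled sacs. Sacs shaken at 37°C in TC-199 with added 100 μg/mL test compound or nanoformulation, 1 h. Serosal fluid and acetonitrile-homogenized tissue protein-precipitated with internal standard, then analysed by HPLC; amounts summed.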

[1] = Oral pharmacokinetics of curcumin in plasma of freely mobile rats; format: in vivo, Male Sprague-Dawley rats; conditions: for AUC/dose: mean ± SEM, n = 4
Summary of the method: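 Male Sprague-Dawley rats (215 ± 10 g) had jugular catheters placed under pentobarbital (50 mg/kg ip) and were used freely moving one day later. They were dosed by gavage at 1 g/kg. Heparinized jugular blood was drawn from 15 to 480 min, and plasma was stored at −20°C. Samples were assayed by HPLC with an internal standard (425 nm; acetonitrile/10 mM phosphate pH 3.5). Noncompartmental analysis, n = 4.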

[2] = Cumulative excretion of curcumin in feces and urine; format: in vivo, Male Sprague-Dawley rats; conditions: rat, oral, 1 g/kg; collected up to 72 hours
[3] = male, Sprague-Dawley, rat, plasma, po, 1 g/kg

Which “Curcumin amount after incubation, duodenum” value (reverted rat gut sacs) does the source give for `COc1cc(/C=C/C(=O)CC(=O)/C=C/c2ccc(O)c(OC)c2)ccc1O` [Curcumin] here?
The value was 0.47 ± 0.04 µg.

And the “Curcumin amount after incubation, ileum” value (reverted rat gut sacs)?
Its value is 0.85 ± 0.02 µg.

And the “Curcumin amount after incubation, jejunum” value (reverted rat gut sacs)?
The value was 1.01 ± 0.05 µg.

And the AUC [1, 3]?
Its AUC is 104 ng·h/mL.

What about the Cmax [1, 3] of the same compound?
Its Cmax is 28 ± 10 ng/mL.

What about the Tmax [1, 3] of the same compound?
Its Tmax is 45 min.

What about the “Time for which curcumin could be detected in plasma after oral ingestion” value ([1]; rat plasma, oral, 1 g/kg (b48 prints 1 mg/kg)) of the same compound?
Its value is 6 h.

And the AUC/dose ([1]; rat plasma, oral, 1 g/kg)?
Its AUC/dose is 0.0062 ± 0.003.

And the AUC/dose ([1]; rat plasma, oral, 1 g/kg, listed as curcumin alone)?
Its AUC/dose is 0.0062.

What about the “Accumulated percentage of curcumin in urine” value [2] of the same compound?
The value was about 0%.

And the “Accumulated percentage of unabsorbed curcumin in feces” value [2]?
The value was about 90%.
